We go through 10 compounds from ChEMBL document CHEMBL1151774, “Synthesis and biological evaluation of new N-linked 5-triazolylmethyl oxazolidinones” (Eur J Med Chem, 2008).

What all share (type): functional
Test [1] deals with Staphylococcus aureus. The test is described as follows: Antimicrobial activity against methicillin-resistant Staphylococcus aureus after 16 to 18 hrs by agar dilution method. On the technique in general: In agar dilution, organisms are placed on agar that contains the substance at set levels.
In test [2] the test system is Staphylococcus aureus. Description: Antimicrobial activity against methicillin-susceptible Staphylococcus aureus after 16 to 18 hrs by agar dilution method.
A further test relates to Enterococcus faecalis. The test is described as follows: Antimicrobial activity against Enterococcus faecalis after 16 to 18 hrs by agar dilution method.
A further test deals with Streptococcus pneumoniae. Description: Antimicrobial activity against sStreptococcus pneumoniae after 16 to 18 hrs by agar dilution method.
Test [3] deals with Staphylococcus aureus. The test is described as follows: Antimicrobial activity against Staphylococcus aureus ATCC 29213 after 16 to 18 hrs by agar dilution method.
In test [4] the test system is Staphylococcus aureus. The test is described as follows: Antimicrobial activity against methicillin-resistant Staphylococcus aureus 05-2 infected in po dosed KunMing SPF mouse. The essentials: (§1)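 Mice given a lethal systemic infection by intraperitoneal injection of the MLD inoculum of MRSA 05-2. Compound dosed orally or by i.v. injection in 0.9% NaCl immediately and 4 h post-infection. ED50 (dose curing 50% of infected mice) calculated by the Bliss method on day 7 post-infection, with 95% confidence ranges.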

Test [5] deals with Staphylococcus aureus. The test is described as follows: Antimicrobial activity against methicillin-resistant Staphylococcus aureus 05-2 infected in iv dosed KunMing SPF mouse. Put shortly: as §1

A word on the MIC: it is the smallest concentration in the dilution series that meets the test's criterion for growth inhibition. The term ED50 denotes the dose at which the effect has come halfway, by size or by number of responders. The low end stands for greater potency, the high end for weaker potency.

Converted amounts (≈) assume the structure as drawn. Some results are limits rather than exact numbers.

For `O=C1O[C@@H](Cn2ccnn2)CN1c1ccc(N2CCN(Cc3ccccn3)CC2)c(F)c1`, the MIC against Staphylococcus aureus [1] is 0.5 µg/mL (≈ 1.14 µM); with Staphylococcus aureus [2], 0.125 µg/mL (≈ 0.286 µM); against Enterococcus faecalis it was 0.5 µg/mL (≈ 1.14 µM); against Streptococcus pneumoniae, 0.5 µg/mL (≈ 1.14 µM); against Staphylococcus aureus [3] it was 0.125 µg/mL (≈ 0.286 µM).
Regarding `O=Cc1cccc(CN2CCN(c3ccc(N4C[C@H](Cn5ccnn5)OC4=O)cc3F)CC2)c1`, the MIC stood at 0.125 µg/mL (≈ 0.269 µM) in the test with Staphylococcus aureus [1]; 0.5 µg/mL (≈ 1.08 µM) with Staphylococcus aureus [2]; 1 µg/mL (≈ 2.15 µM) against Enterococcus faecalis; 1 µg/mL (≈ 2.15 µM) against Streptococcus pneumoniae; 0.25 µg/mL (≈ 0.538 µM) with Staphylococcus aureus [3].
As for `Cc1ccsc1CN1CCN(c2ccc(N3C[C@H](Cn4ccnn4)OC3=O)cc2F)CC1`, the MIC against Staphylococcus aureus [1] was 4 µg/mL (≈ 8.76 µM); in the test on Staphylococcus aureus [2], 1 µg/mL (≈ 2.19 µM); in the test on Enterococcus faecalis, 4 µg/mL (≈ 8.76 µM); with Streptococcus pneumoniae, 4 µg/mL (≈ 8.76 µM); against Staphylococcus aureus [3], 1 µg/mL (≈ 2.19 µM).
For the compound `O=C1O[C@@H](Cn2ccnn2)CN1c1ccc(N2CCN(Cc3ccc(Cl)o3)CC2)c(F)c1`, the MIC against Staphylococcus aureus [1] is 1 µg/mL (≈ 2.17 µM); in the test on Staphylococcus aureus [2] it was 0.125 µg/mL (≈ 0.271 µM); with Enterococcus faecalis, 2 µg/mL (≈ 4.34 µM); in the test with Streptococcus pneumoniae it was 1 µg/mL (≈ 2.17 µM); against Staphylococcus aureus [3], 0.125 µg/mL (≈ 0.271 µM).
For `O=C1O[C@@H](Cn2ccnn2)CN1c1ccc(N2CCN(Cc3ccncc3)CC2)c(F)c1`, the MIC against Staphylococcus aureus [1] is 1 µg/mL (≈ 2.29 µM); against Staphylococcus aureus [2], 0.5 µg/mL (≈ 1.14 µM); in the test on Enterococcus faecalis, 2 µg/mL (≈ 4.57 µM); with Streptococcus pneumoniae, 1 µg/mL (≈ 2.29 µM); in the test with Staphylococcus aureus [3], 0.5 µg/mL (≈ 1.14 µM).
Turning to `Cc1ccc(CN2CCN(c3ccc(N4C[C@H](Cn5ccnn5)OC4=O)cc3F)CC2)s1`, the MIC is 4 µg/mL (≈ 8.76 µM) in the test on Staphylococcus aureus [1]; 0.06 µg/mL (≈ 0.131 µM) against Staphylococcus aureus [2]; 4 µg/mL (≈ 8.76 µM) in the test on Enterococcus faecalis; 2 µg/mL (≈ 4.38 µM) against Streptococcus pneumoniae; 0.125 µg/mL (≈ 0.274 µM) with Staphylococcus aureus [3].
In the case of `O=C1O[C@@H](Cn2ccnn2)CN1c1ccc(N2CCN(Cc3ccsc3)CC2)c(F)c1`, the MIC with Staphylococcus aureus [1] is 1 µg/mL (≈ 2.26 µM); in the test with Staphylococcus aureus [2], 0.06 µg/mL (≈ 0.136 µM); with Enterococcus faecalis it was 1 µg/mL (≈ 2.26 µM); with Streptococcus pneumoniae, 0.5 µg/mL (≈ 1.13 µM); in the test on Staphylococcus aureus [3], 0.06 µg/mL (≈ 0.136 µM).
In the case of `O=C1O[C@@H](Cn2ccnn2)CN1c1ccc(N2CCN(Cc3ccccc3[N+](=O)[O-])CC2)c(F)c1`, the minimal inhibitory concentration (MIC) against Staphylococcus aureus [1] is 1 µg/mL (≈ 2.08 µM); with Staphylococcus aureus [2], 0.125 µg/mL (≈ 0.26 µM); against Enterococcus faecalis it was above 2 µg/mL; against Streptococcus pneumoniae, 1 µg/mL (≈ 2.08 µM); against Staphylococcus aureus [3] it was 0.125 µg/mL (≈ 0.26 µM).
On to `CC(=O)NC[C@H]1CN(c2ccc(N3CCOCC3)c(F)c2)C(=O)O1` [LINEZOLID], for which the ED50 in the test on Staphylococcus aureus [4] and with Staphylococcus aureus [5] was 8.45 mg/kg throughout. Further, the MIC in the test with Staphylococcus aureus [1] worked out at 1 µg/mL (≈ 2.96 µM); with Staphylococcus aureus [2] it was 0.5 µg/mL (≈ 1.48 µM); in the test with Staphylococcus aureus [3], 0.5 µg/mL (≈ 1.48 µM).
Consider `O=C1O[C@@H](Cn2ccnn2)CN1c1ccc(N2CCN(Cc3ccc(Br)s3)CC2)c(F)c1`, for which the MIC with Staphylococcus aureus [1] worked out at 0.5 µg/mL (≈ 0.959 µM); against Staphylococcus aureus [2], 0.06 µg/mL (≈ 0.115 µM); in the test on Enterococcus faecalis, 1 µg/mL (≈ 1.92 µM); against Streptococcus pneumoniae, 0.5 µg/mL (≈ 0.959 µM); in the test on Staphylococcus aureus [3] it was 0.06 µg/mL (≈ 0.115 µM).
